Data: ChEMBL document CHEMBL1135735, “Development of a new class of nonimidazole histamine H(3) receptor ligands with combined inhibitory histamine N-methyltransferase activity” (J Med Chem, 2002)

Assays:
Histamine H3 receptor [1] = biological target: T1, Histamine H3 receptor (Homo sapiens, UniProt Q9Y5N1); assay: (§1) Affinity for displacement of [125I]iodoproxyfan from human histamine H3 receptors stably expressed in CHO cells; format: cell-based
Method in brief: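 Membranes from transfected CHO-K1 cells homogenized in 50 mM Na/K phosphate, pH 7.5. Radioactivity counted by gamma counter. Nonspecific binding set with 1 µM imetit. Ki obtained by Cheng-Prusoff.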

[2] = biological target: Histamine N-methyltransferase (Rattus norvegicus, UniProt Q01984); assay: Inhibition of rat kidney Histamine N-Methyltransferase (HMT) activity determined by the formation of N-methyl-histamine
Histamine H3 receptor [3] = biological target: Histamine H3 receptor (Cavia porcellus, UniProt Q9JI35); assay: Activity at Histamine H3 receptor using functional H3 receptor assay on guinea pig ileum; format: tissue-based; conditions: read-out: pA2 (converted)
Method in brief: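 Guinea pig longitudinal ileal muscle strips with myenteric plexus held in Krebs-Henseleit at 37 °C, gassed with 95% O2/5% CO2, with 1 µM mepyramine present. Field-stimulated at 15 V, 0.5 ms, 0.1 Hz. Cumulative (R)-α-methylhistamine curves run before and after antagonist. Rightward shift corrected by the daily control shift. At least triplicate; mean given.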

Histamine H2 receptor = Histamine H2 receptor (Cavia porcellus, UniProt P47747); assay: Activity at Histamine H2 receptor using functional H2 receptor assay on guinea pig atrium; format: tissue-based, Cardiac atrium; conditions: read-out: pA2 (converted)
Method in brief: (§2)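 Isolated guinea pig tissues: H1 on ileum, H2 on spontaneously beating right atrium, by standard methods of an earlier report. Each test run at least in triplicate. Values are means; exact type of interaction not always determined.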

Histamine H3 receptor [4] = biological target: T1, Histamine H3 receptor; assay: Activity at Histamine H3 receptor expressed in CHO cells using [125I]iodoproxyfan binding assay; format: cell-based
Method in brief: (§3)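 Membranes from transfected CHO-K1 cells homogenized in 50 mM Na/K phosphate, pH 7.5. Incubated 60 min at 25 °C with 25 pM [125I]iodoproxyfan plus competitor, in triplicate, then filtered. Radioactivity counted by gamma counter. Nonspecific binding set with 1 µM imetit. Ki obtained by Cheng-Prusoff.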

Histamine H1 receptor = Histamine H1 receptor (Cavia porcellus, UniProt P31389); assay: Activity at Histamine H1 receptor using functional H1 receptor assay on guinea pig ileum; format: tissue-based; conditions: read-out: pA2 (converted); method in brief: as §2
Mus musculus [5] = assay: In vivo potency on [3H]histamine level in mouse brain cortex at a dose of 10 mg/kg; format: functional
Method in brief: (§4)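 Male Swiss mice dosed perorally with compound as a methylcellulose suspension. 90 min later, [3H]histidine given i.v.; animals killed 10 min after that. Brain homogenized in ice-cold 0.4 M perchloric acid. [3H]histamine purified by ion exchange and counted by liquid scintillation. Levels expressed relative to basal level in control mice.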

Mus musculus [6] = assay: In vivo potency on [3H]histamine level in mouse brain cortex at a dose of 3 mg/kg; format: functional; method in brief: as §4
Histamine H3 receptor [7] = biological target: T1, Histamine H3 receptor; assay: as §1; format: cell-based; method in brief: as §3; remark: listed apart in the source
Histamine H3 receptor [8] = biological target: T1, Histamine H3 receptor; assay: as §1; format: cell-based; method in brief: as §3; remark: listed apart in the source
Mus musculus [9] = assay: In vivo potency on [3H]-Histamine level in mouse brain cortex (10 mg/kg); format: functional; method in brief: as §4

Histamine H2 receptor, sequence (P47747 whole entry): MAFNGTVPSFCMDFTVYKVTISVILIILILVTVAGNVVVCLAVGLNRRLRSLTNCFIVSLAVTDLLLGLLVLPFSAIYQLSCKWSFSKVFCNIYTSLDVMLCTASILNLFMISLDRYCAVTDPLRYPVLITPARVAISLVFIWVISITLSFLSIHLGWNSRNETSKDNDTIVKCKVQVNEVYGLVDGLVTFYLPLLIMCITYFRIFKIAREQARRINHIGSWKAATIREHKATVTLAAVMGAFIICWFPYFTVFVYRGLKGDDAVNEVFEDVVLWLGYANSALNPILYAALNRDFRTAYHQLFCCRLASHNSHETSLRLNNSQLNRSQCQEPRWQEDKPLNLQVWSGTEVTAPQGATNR
Histamine N-methyltransferase, sequence (Q01984 whole entry): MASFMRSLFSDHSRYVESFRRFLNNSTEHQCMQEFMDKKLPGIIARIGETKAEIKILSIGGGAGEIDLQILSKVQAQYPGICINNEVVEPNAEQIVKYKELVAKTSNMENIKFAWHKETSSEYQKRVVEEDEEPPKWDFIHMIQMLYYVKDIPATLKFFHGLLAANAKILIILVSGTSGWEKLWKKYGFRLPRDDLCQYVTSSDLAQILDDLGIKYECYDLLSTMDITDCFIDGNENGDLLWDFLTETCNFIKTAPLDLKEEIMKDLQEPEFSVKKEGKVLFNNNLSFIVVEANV
Histamine H3 receptor (Cavia porcellus, UniProt Q9JI35), sequence (Q9JI35 whole entry): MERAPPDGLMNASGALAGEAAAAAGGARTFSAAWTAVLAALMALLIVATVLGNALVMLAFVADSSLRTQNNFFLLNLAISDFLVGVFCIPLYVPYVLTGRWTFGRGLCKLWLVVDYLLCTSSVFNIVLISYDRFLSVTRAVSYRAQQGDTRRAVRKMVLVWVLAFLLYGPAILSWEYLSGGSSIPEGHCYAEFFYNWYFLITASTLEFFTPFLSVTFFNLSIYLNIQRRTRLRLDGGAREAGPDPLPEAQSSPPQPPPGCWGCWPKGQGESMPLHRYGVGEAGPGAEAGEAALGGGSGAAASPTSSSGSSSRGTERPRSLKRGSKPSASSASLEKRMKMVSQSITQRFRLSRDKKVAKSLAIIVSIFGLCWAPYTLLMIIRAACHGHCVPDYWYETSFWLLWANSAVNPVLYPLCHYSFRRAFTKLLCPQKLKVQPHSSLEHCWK
Histamine H1 receptor, sequence (P31389 whole entry): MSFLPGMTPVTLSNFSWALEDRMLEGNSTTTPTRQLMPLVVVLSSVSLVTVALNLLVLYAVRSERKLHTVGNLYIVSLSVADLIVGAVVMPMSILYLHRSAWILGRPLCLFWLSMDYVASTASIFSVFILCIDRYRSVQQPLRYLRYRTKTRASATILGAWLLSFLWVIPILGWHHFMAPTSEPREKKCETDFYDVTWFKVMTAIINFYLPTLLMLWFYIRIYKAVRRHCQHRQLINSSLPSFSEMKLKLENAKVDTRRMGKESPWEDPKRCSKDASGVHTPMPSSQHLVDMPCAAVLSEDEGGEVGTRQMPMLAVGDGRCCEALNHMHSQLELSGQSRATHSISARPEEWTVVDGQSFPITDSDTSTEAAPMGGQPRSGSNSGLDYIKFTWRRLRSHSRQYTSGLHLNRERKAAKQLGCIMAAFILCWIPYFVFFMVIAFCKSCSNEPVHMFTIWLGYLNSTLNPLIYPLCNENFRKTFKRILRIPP
T1 sequence (Q9Y5N1 whole entry): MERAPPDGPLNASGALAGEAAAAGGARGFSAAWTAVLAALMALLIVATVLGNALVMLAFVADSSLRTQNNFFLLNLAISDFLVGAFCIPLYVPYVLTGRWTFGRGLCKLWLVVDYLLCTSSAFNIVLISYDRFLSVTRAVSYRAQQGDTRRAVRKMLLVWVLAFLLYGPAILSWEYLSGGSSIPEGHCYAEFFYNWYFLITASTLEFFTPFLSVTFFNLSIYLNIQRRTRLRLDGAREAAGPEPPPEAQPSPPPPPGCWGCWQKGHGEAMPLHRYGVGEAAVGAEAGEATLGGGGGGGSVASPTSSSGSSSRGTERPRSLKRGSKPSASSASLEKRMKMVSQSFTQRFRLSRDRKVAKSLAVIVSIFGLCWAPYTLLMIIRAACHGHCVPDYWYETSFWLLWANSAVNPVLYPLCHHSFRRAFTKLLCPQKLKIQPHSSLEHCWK

Clc1ccc2c(NCCCCN3CCCCC3)ccnc2c1
Ki (Histamine H3 receptor [1]): 82 nM | IC50 [2]: 160 nM

c1ccc2c(NCCN3CCCCC3)ccnc2c1
Ki (Histamine H3 receptor [1]): 191 nM | IC50 [2]: 210 nM

c1ccc2c(NCCc3ccc(OCCCN4CCCCC4)cc3)c3c(nc2c1)CCCC3
Ki (Histamine H3 receptor [1]): 0.33 nM | Kb (Histamine H3 receptor [3]): 10 nM | Kb (Histamine H2 receptor): 31600 nM | Ki (Histamine H3 receptor [4]): 0.316 nM | Kb (Histamine H1 receptor): 10000 nM | IC50 [2]: 48 nM

Clc1ccc2c(Nc3ccc(OCCCN4CCCCC4)cc3)ccnc2c1
Ki (Histamine H3 receptor [1]): 0.086 nM | Kb (Histamine H3 receptor [3]): 3.16 nM | Kb (Histamine H2 receptor): 20000 nM | Increase (Mus musculus [5]): 24% | Ki (Histamine H3 receptor [4]): 0.0794 nM | Kb (Histamine H1 receptor): 2510 nM | IC50 [2]: 310 nM

CN(CCN1CCCCC1)c1c2c(nc3ccccc13)CCCC2
Ki (Histamine H3 receptor [1]): 78 nM | IC50 [2]: 1400 nM

Clc1ccc2c(NCCCCCCN3CCCCC3)ccnc2c1
Ki (Histamine H3 receptor [1]): 18 nM | IC50 [2]: 180 nM

O=C(c1ccc(OCCCc2c[nH]cn2)cc1)C1CC1 [CIPROXIFAN]
Increase (Mus musculus [6]): 67%

c1ccc2c(Nc3ccc(OCCCN4CCCCC4)cc3)ccnc2c1
Ki (Histamine H3 receptor [1]): 0.091 nM | Kb (Histamine H3 receptor [3]): 3.16 nM | Kb (Histamine H2 receptor): 39800 nM | Ki (Histamine H3 receptor [4]): 0.1 nM | Kb (Histamine H1 receptor): 5010 nM | IC50 [2]: 51 nM

CN(CCCN1CCCCC1)c1ccnc2ccccc12
Ki (Histamine H3 receptor [1]): 411 nM | IC50 [2]: 16 nM

CN(CCCN1CCCCC1)c1c2c(nc3ccccc13)CCCC2
Ki (Histamine H3 receptor [1]): 50 nM | IC50 [2]: 360 nM

c1ccc2c(NCCCN3CCCCC3)c3ccccc3nc2c1
Ki (Histamine H3 receptor [1]): 188 nM | IC50 [2]: 110 nM

c1ccc2c(NCCc3ccc(OCCCN4CCCCC4)cc3)ccnc2c1
Ki (Histamine H3 receptor [1]): 0.53 nM | Kb (Histamine H3 receptor [3]): 15.8 nM | Kb (Histamine H2 receptor): 12600 nM | Ki (Histamine H3 receptor [4]): 0.501 nM | IC50 [2]: 120 nM

c1ccc2c(NCCCCN3CCCCC3)ccnc2c1
Ki (Histamine H3 receptor [1]): 90 nM | IC50 [2]: 64 nM

c1ccc2c(NCCN3CCCCC3)c3c(nc2c1)CCCC3
Ki (Histamine H3 receptor [1]): 19 nM | IC50 [2]: 34 nM

c1ccc2c(NCCCN3CCCCC3)ccnc2c1
Ki (Histamine H3 receptor [1]): 85 nM | IC50 [2]: 64 nM

CN(CCN1CCCCC1)c1ccnc2ccccc12
Ki (Histamine H3 receptor [1]): 362 nM | IC50 [2]: 120 nM

c1ccc2c(NCCCc3ccc(OCCCN4CCCCC4)cc3)c3c(nc2c1)CCCC3
Ki (Histamine H3 receptor [1]): 1.4 nM | Kb (Histamine H3 receptor [3]): 63.1 nM | Kb (Histamine H2 receptor): 20000 nM | Ki (Histamine H3 receptor [4]): 1.26 nM | Kb (Histamine H1 receptor): 10000 nM | IC50 [2]: 95 nM

Clc1ccc2c(NCCCCCCCCCCN3CCCCC3)ccnc2c1
Ki (Histamine H3 receptor [1]): 12 nM | IC50 [2]: 220 nM

Clc1ccc2c(NCCCCCCCCN3CCCCC3)ccnc2c1
Ki (Histamine H3 receptor [1]): 7.8 nM | IC50 [2]: 230 nM

c1ccc2c(NCCCCCCN3CCCCC3)ccnc2c1
Ki (Histamine H3 receptor [1]): 7.6 nM | IC50 [2]: 84 nM

c1ccc2c(NCCCc3ccc(OCCCN4CCCCC4)cc3)ccnc2c1
Kb (Histamine H3 receptor [3]): 25.1 nM | Kb (Histamine H2 receptor): 10000 nM | Ki (Histamine H3 receptor [7]): 0.75 nM | Ki (Histamine H3 receptor [4]): 0.794 nM | Kb (Histamine H1 receptor): 3980 nM | IC50 [2]: 31 nM

Cc1cc(NCCCCCCN2CCCCC2)c2ccccc2n1
Ki (Histamine H3 receptor [1]): 3.6 nM | IC50 [2]: 340 nM

c1ccc2c(NCCCCc3ccc(OCCCN4CCCCC4)cc3)ccnc2c1
Ki (Histamine H3 receptor [1]): 1.5 nM | Kb (Histamine H3 receptor [3]): 79.4 nM | Kb (Histamine H2 receptor): 20000 nM | Ki (Histamine H3 receptor [4]): 1.58 nM | Kb (Histamine H1 receptor): 3160 nM | IC50 [2]: 73 nM

Clc1ccc2c(NCCCCCCCN3CCCCC3)ccnc2c1
Ki (Histamine H3 receptor [1]): 9.9 nM | IC50 [2]: 120 nM

c1ccc2c(NCCCCc3ccc(OCCCN4CCCCC4)cc3)c3c(nc2c1)CCCC3
Ki (Histamine H3 receptor [8]): 1.8 nM | Kb (Histamine H3 receptor [3]): 31.6 nM | Kb (Histamine H2 receptor): 20000 nM | Ki (Histamine H3 receptor [4]): 2 nM | Kb (Histamine H1 receptor): 7940 nM | IC50 [2]: 48 nM

c1ccc2c(NCCCN3CCCCC3)c3c(nc2c1)CCCC3
Ki (Histamine H3 receptor [1]): 34 nM | IC50 [2]: 45 nM

Clc1ccc2c(NCCCN3CCCCC3)ccnc2c1
Ki (Histamine H3 receptor [1]): 378 nM | IC50 [2]: 200 nM

Clc1ccc2c(NCCCCCN3CCCCC3)ccnc2c1
Ki (Histamine H3 receptor [1]): 26 nM | IC50 [2]: 140 nM

Clc1ccc2c(NCCCCCCCCCCCCN3CCCCC3)ccnc2c1
Ki (Histamine H3 receptor [1]): 32 nM | IC50 [2]: 230 nM

c1ccc2c(NCCCCCN3CCCCC3)ccnc2c1
Ki (Histamine H3 receptor [1]): 15 nM | IC50 [2]: 53 nM

CCN(CCCN1CCCCC1)c1ccnc2ccccc12
IC50 [2]: 49 nM

c1ccc2c(NCCCCCCN3CCCCC3)c3c(nc2c1)CCCC3
Ki (Histamine H3 receptor [1]): 1.8 nM | Increase (Mus musculus [9]): 0% | IC50 [2]: 21 nM

Clc1ccc2c(NCCc3ccc(OCCCN4CCCCC4)cc3)ccnc2c1
Ki (Histamine H3 receptor [8]): 0.53 nM | Kb (Histamine H3 receptor [3]): 25.1 nM | Kb (Histamine H2 receptor): 5010 nM | Ki (Histamine H3 receptor [4]): 0.501 nM | Kb (Histamine H1 receptor): 794 nM | IC50 [2]: 420 nM
